Assay results from different studies.
Target: Mitogen-activated protein kinase kinase kinase 13 (MAP3K13, Homo sapiens, UniProt O43283)
Residues used in one study (O43283 1-966): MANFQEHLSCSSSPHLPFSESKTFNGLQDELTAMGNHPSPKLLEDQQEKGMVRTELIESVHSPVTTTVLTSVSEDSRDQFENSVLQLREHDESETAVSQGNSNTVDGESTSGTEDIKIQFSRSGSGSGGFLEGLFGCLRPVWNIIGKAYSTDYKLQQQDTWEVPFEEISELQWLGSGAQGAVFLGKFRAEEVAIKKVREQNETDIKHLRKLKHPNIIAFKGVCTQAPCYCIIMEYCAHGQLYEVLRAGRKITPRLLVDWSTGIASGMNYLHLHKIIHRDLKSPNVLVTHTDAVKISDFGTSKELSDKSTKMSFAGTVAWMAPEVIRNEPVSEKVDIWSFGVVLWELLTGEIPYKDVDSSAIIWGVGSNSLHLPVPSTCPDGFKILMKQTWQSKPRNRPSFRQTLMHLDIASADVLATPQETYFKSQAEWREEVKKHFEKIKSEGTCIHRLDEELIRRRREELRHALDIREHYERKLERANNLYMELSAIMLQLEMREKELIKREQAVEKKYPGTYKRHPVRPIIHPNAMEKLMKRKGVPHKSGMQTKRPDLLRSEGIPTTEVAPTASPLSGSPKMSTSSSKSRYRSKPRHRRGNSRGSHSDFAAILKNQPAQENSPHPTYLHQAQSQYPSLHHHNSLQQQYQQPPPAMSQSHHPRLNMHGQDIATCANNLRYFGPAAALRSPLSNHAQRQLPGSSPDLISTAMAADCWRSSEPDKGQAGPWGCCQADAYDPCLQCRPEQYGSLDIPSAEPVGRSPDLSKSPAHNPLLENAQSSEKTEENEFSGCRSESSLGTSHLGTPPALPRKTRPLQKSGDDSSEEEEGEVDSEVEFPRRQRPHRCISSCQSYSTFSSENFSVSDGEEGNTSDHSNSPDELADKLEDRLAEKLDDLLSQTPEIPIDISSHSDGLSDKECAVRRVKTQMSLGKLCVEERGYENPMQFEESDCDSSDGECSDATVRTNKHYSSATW

SMILES | read-out | technique | concentration | remaining binding
Cc1cnc(Nc2ccc(C(=O)N3CCC(N4CCCC4)CC3)cc2)nc1-c1cc2ccccc2s1 | binding | competition with immobilised ligand | 1 µM | 25%
CN(C)c1ncc(F)c(-c2cnn3ncccc23)n1 | binding | – | 1 µM | 90%
c1cncc(-c2cccc(Nc3nccc(NC4CCCCC4)n3)c2)c1 | binding | competition with immobilised ligand | 10 µM | 83%
O=C(NCCCN1CCOCC1)c1ccc(Nc2ncc(Cl)c(-c3ccc(Cl)s3)n2)cc1 | binding | competition with immobilised ligand | 1 µM | 92%
F[C@@H]1CCN(c2nccc(-c3cnn4ncccc34)n2)C1 | binding | – | 1 µM | 100%
COc1ccc2c(c1)O[C@H](c1ccc(OC)c(OC)c1)C[C@@H]2NC(=O)C1(c2ccc3c(c2)OC(F)(F)O3)CC1 | cell-free assay | competition with immobilised ligand | 1 µM | 91%
O=C(NCC1CCOCC1)c1n[nH]cc1NC(=O)c1c(F)cccc1F | binding | competition with immobilised ligand | 1 µM | 84%
Cc1c(C(=O)O)cc(-c2ccc(C3CCNCC3)cc2)c2ccc(-c3ccc(C(F)(F)F)cc3)cc12 | binding | competition with immobilised ligand | 1 µM | 100%
COc1cnc(Nc2cccc(S(N)(=O)=O)c2)nc1N1CCN(c2ccccc2)CC1 | binding | competition with immobilised ligand | 1 µM | 96%
O=C(O)[C@@H]1[C@@H](Cn2nnc3ccccc3c2=O)CC[C@H]1C(=O)c1ccc(OCCC2CCOCC2)cc1 | cell-free assay | competition with immobilised ligand | 1 µM | 70%
COc1cnc(Nc2cccc(S(N)(=O)=O)c2)nc1N1CCN(c2ccccc2)C(=O)C1 | binding | competition with immobilised ligand | 1 µM | 100%
CC(=O)C1=C(C)N(c2cccc(C(F)(F)F)c2)C(=O)N[C@@H]1c1ccc(C#N)nc1 | cell-free assay | competition with immobilised ligand | 1 µM | 92.4%
CC1CCCN1c1nccc(-c2cnn3ncccc23)n1 (centres unmarked) | binding | – | 1 µM | 100%
O=C(NCCCC1CCCCC1)c1ccc(CNC(=O)c2cnn(-c3ccccc3)c2C(F)(F)F)cc1 | cell-free assay | competition with immobilised ligand | 0.1 µM | 100%
N[C@@H]1CCN(c2nccc(-c3cnn4ncccc34)n2)C1 | binding | – | 1 µM | 100%
CCN1CCN(Cc2ccc(C(=O)Nc3ccc(C)c(Oc4ccc5c(c4)CC(=O)N5)c3)cc2C(F)(F)F)CC1 | binding | competition with immobilised ligand | 1 µM | 100%
CN(C)c1nccc(-c2cnn3ncccc23)n1 | binding | – | 1 µM | 85%
O=C(c1ccc(Nc2ncc(Cl)c(-c3ccc(Cl)s3)n2)cc1)N1CCC(N2CCCC2)CC1 | binding | competition with immobilised ligand | 1 µM | 48%
C[C@H]1CCN(c2nccc(-c3cnn4ncccc34)n2)C1 | binding | – | 1 µM | 62%
CN1CCN(c2cnc3c(C4CCN(C(=O)c5ccc(OC(F)(F)F)cc5N)CC4)ncnc3c2)CC1 | cell-free assay | competition with immobilised ligand | 1 µM | 100%
